{"source": "ChEMBL document CHEMBL4680079", "about": "“Discovery of a Quinoline-4-carboxamide Derivative with a Novel Mechanism of Action, Multistage Antimalarial Activity, and Potent in Vivo Efficacy” (J Med Chem, 2016)", "key": {"[1]": {"assay": "Intrinsic clearance in CD1 mouse liver microsomes at 0.5 uM in presence of NADPH incubated upto 30 mins by UPLC-MS/MS analysis", "assay_type": "ADME, Microsome", "settings": "0.5 h", "outline": "(§1)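 Compound at 0.5 μM incubated with female CD1 mouse, male Sprague-Dawley rat or pooled human liver microsomes (0.5 mg/mL, 50 mM potassium phosphate, pH 7.4). Reaction started with excess NADPH. Samples taken at 0-30 min, quenched in acetonitrile, analysed by UPLC-MS/MS. Verapamil used as control, single time course.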"}, "Plasmodium berghei [2]": {"test_system": "Plasmodium berghei", "assay": "Antiplasmodial activity against Plasmodium berghei ANKA infected in NMRI mouse assessed as survival days at 3 mg/kg, po QD for 4 days", "assay_type": "functional", "settings": "time 4 day"}, "[3]": {"assay": "Permeability of the compound at 10 uM incubated for 5 hrs by UPLC-MS/MS analysis based PAMPA method", "assay_type": "ADME", "settings": "read-out: permeability", "outline": "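PAMPA run on a lipid-oil-lipid tri-layer filter at pH 7.4. Compound at 10 μM in PBS (DMSO ≤5%) in donor wells, PBS in acceptor wells, kept 5 h at room temperature. Both compartments quantified by UPLC-MS/MS. Data accepted only when recovery exceeded 70%.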"}, "HepG2": {"test_system": "HepG2", "assay": "Antiproliferative activity against human HepG2 cells assessed as reduction in cell viability", "assay_type": "cell-based"}, "Plasmodium falciparum": {"test_system": "Plasmodium falciparum", "assay": "Antiplasmodial activity against chloroquine-sensitive Plasmodium falciparum 3D7 infected in human red blood cells assessed as growth inhibition by SYBR Green fluorescence assay", "assay_type": "functional, organism-based, RBC", "settings": "3D7, Erythrocyte", "outline": "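P. falciparum 3D7 grown in 5% human red cells in RPMI 1640 (pH 7.3) with 0.5% Albumax II, hypoxanthine and gentamicin at 37°C under 1% O₂/3% CO₂. Growth measured by SYBR green fluorescence (ex 485/em 528 nm), with mefloquine as assay control. EC50 calculated.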"}, "Plasmodium berghei [4]": {"test_system": "Plasmodium berghei", "assay": "Antiplasmodial activity against Plasmodium berghei ANKA infected in NMRI mouse assessed as reduction in parasitemia at 10 mg/kg, po QD for 4 days", "assay_type": "functional", "design": "scale not given: the % may be the effect or the level left", "settings": "time 4 day", "outline": "(§2)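 Female NMRI mice (n=3 per group, randomized, not blinded) infected with GFP-transfected P. berghei ANKA. Oral dosing once daily for 4 days in 10% DMSO/40% PEG400/50% water or HPMC suspension vehicle. Parasitaemia measured by flow cytometry on blood collected 96 h after infection. Mice watched for toxicity over 4 h post-dose each day.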"}, "Plasmodium berghei [5]": {"test_system": "Plasmodium berghei", "assay": "Antiplasmodial activity against Plasmodium berghei infected in NMRI mouse assessed as reduction in parasitemia at 3 mg/kg, po QD for 4 days", "assay_type": "functional", "design": "scale not given: the % may be the effect or the level left", "settings": "time 4 day", "outline": "as §2"}, "Plasmodium berghei [6]": {"test_system": "Plasmodium berghei", "assay": "Antiplasmodial activity against Plasmodium berghei ANKA infected in NMRI mouse assessed as survival days at 10 mg/kg, po QD for 4 days", "assay_type": "functional", "settings": "time 4 day"}, "[7]": {"assay": "Kinetic aqueous solubility of the compound by laser nephelometry", "assay_type": "physicochemical", "settings": "read-out: Kinetic_solubility", "outline": "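Kinetic solubility measured by laser nephelometry. DMSO serial dilutions diluted into water to give final 100–5 μg/mL at 1.0% DMSO. Read immediately, in triplicate aliquots.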"}, "[8]": {"assay": "AUC in Sprague-Dawley rat at 3 mg/kg, po administered via gavage by UPLC-MS/MS analysis", "assay_type": "ADME, organism-based", "design": "dose 3 mg/kg", "settings": "in vivo", "outline": "(§3)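 Oral gavage solution, 3 mg free base/kg (10 mL/kg; 0.5% w/v HPMC, 0.4% v/v Tween 80, 0.5% v/v benzyl alcohol), given to male Sprague Dawley rats (n=3). Blood taken at 5, 15, 30 min and 1, 2, 4, 6, 8, 24, 30 h, mixed with two volumes water, analysed by UPLC-MS/MS.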"}, "[9]": {"assay": "Clearance in Sprague-Dawley rat blood at 1 mg/kg, iv administered as bolus dose by UPLC-MS/MS analysis", "assay_type": "ADME, organism-based", "outline": "(§4)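 Male Sprague Dawley rats (n=3/route) received an iv bolus solution at 1 mg free base/kg (5 mL/kg; 5% DMSO in saline). Blood sampled from 5 min to 30 or 48 h post-dose, mixed with two volumes water, frozen, then analysed by UPLC-MS/MS. Parameters derived from the blood concentration-time curve.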"}, "[10]": {"assay": "Half-life in Sprague-Dawley rat at 1 mg/kg, iv administered as bolus dose by UPLC-MS/MS analysis", "assay_type": "ADME, organism-based", "settings": "Sprague-Dawley, in vivo", "outline": "as §4"}, "[11]": {"assay": "Intrinsic clearance in Sprague-Dawley rat liver microsomes at 0.5 uM in presence of NADPH incubated upto 30 mins by UPLC-MS/MS analysis", "assay_type": "ADME, Microsome", "settings": "0.5 h", "outline": "as §1"}, "[12]": {"assay": "Oral bioavailability in Sprague-Dawley rat at 3 mg/kg administered via gavage by UPLC-MS/MS analysis", "assay_type": "ADME, organism-based", "settings": "in vivo", "outline": "as §3"}, "[13]": {"assay": "Volume of distribution at steady state in Sprague-Dawley rat at 1 mg/kg, iv administered as bolus dose by UPLC-MS/MS analysis", "assay_type": "ADME, organism-based", "settings": "Sprague-Dawley, in vivo, read-out: Vdss", "outline": "as §4"}, "[14]": {"assay": "Cmax in Sprague-Dawley rat at 3 mg/kg, po administered via gavage by UPLC-MS/MS analysis", "assay_type": "ADME, organism-based", "design": "route oral, dose 3 mg/kg", "settings": "in vivo", "outline": "as §3"}, "MRC5": {"test_system": "MRC5", "assay": "Antiproliferative activity against human MRC5 cells assessed as reduction in cell viability after 68 hrs by resazurin dye based fluorescence assay", "settings": "MRC5, 68 h", "outline": "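MRC-5 fibroblasts plated overnight as monolayers, exposed to compound pre-diluted in MEM for 68 h. Resazurin then added (final 50 μM) for 3 h, fluorescence read at ex 528/em 590 nm. Signal converted to % inhibition against high- and no-inhibition controls. Plates accepted at Z' > 0.5.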"}, "Plasmodium berghei [15]": {"test_system": "Plasmodium berghei", "assay": "Antiplasmodial activity against Plasmodium berghei ANKA infected in NMRI mouse assessed as reduction in parasitemia at 1 mg/kg, po QD for 4 days", "assay_type": "functional", "design": "scale not given: the % may be the effect or the level left", "settings": "time 4 day", "outline": "as §2"}, "[16]": {"assay": "Intrinsic clearance in human liver microsomes at 0.5 uM in presence of NADPH incubated upto 30 mins by UPLC-MS/MS analysis", "assay_type": "ADME, Microsome", "settings": "0.5 h", "outline": "as §1"}, "[17]": {"assay": "Tmax in Sprague-Dawley rat at 3 mg/kg, po administered via gavage by UPLC-MS/MS analysis", "assay_type": "ADME, organism-based", "settings": "in vivo", "outline": "as §3"}, "Plasmodium berghei [18]": {"test_system": "Plasmodium berghei", "assay": "Antiplasmodial activity against Plasmodium berghei ANKA infected in NMRI mouse assessed as survival days at 1 mg/kg, po QD for 4 days", "assay_type": "functional", "settings": "time 4 day"}}}
{"smiles": "O=C(NCCN1CCC1)c1cc(-c2ccc(CN3CCOCC3)cc2)nc2ccc(F)cc12", "values": [{"measurement": "CLH", "setting": "[1]", "value": 0.5, "unit": "mL/min/g"}, {"measurement": "Survival", "setting": "Plasmodium berghei [2]", "value": 9.3, "unit": "days"}, {"measurement": "Papp at 5 h, 10 µM", "setting": "[3]", "value": 7.5, "unit": "×10⁻⁶ cm/s"}, {"measurement": "EC50", "setting": "HepG2", "value": 41000, "unit": "nM"}, {"measurement": "EC50", "setting": "Plasmodium falciparum", "value": 4, "unit": "nM"}, {"measurement": "Activity", "setting": "Plasmodium berghei [4]", "value": 99.1, "unit": "%"}, {"measurement": "Activity", "setting": "Plasmodium berghei [5]", "value": 99.2, "unit": "%"}, {"measurement": "Survival", "setting": "Plasmodium berghei [6]", "value": 20.3, "unit": "days"}, {"measurement": "solubility kinetic", "setting": "[7]", "value": 71, "unit": "µM"}]}
{"smiles": "O=C(NCCNC1CC1)c1cc(-c2ccc(CN3CCOCC3)cc2)nc2ccc(F)cc12", "values": [{"measurement": "CLH", "setting": "[1]", "value": 2, "unit": "mL/min/g"}, {"measurement": "Papp at 5 h, 10 µM", "setting": "[3]", "value": 4.9, "unit": "×10⁻⁶ cm/s"}, {"measurement": "EC50", "setting": "HepG2", "value": "> 50000", "unit": "nM"}, {"measurement": "EC50", "setting": "Plasmodium falciparum", "value": 2, "unit": "nM"}]}
{"smiles": "O=C(NCCN1CCCC1)c1cc(-c2ccc(CN3CCOCC3)cc2F)nc2ccc(F)cc12", "values": [{"measurement": "CLH", "setting": "[1]", "value": "< 0.5", "unit": "mL/min/g"}, {"measurement": "AUC", "setting": "[8]", "value": 507, "unit": "ng·h/mL"}, {"measurement": "clearance", "setting": "[9]", "value": 32, "unit": "mL/min/kg"}, {"measurement": "Papp at 5 h, 10 µM", "setting": "[3]", "value": 13.2, "unit": "×10⁻⁶ cm/s"}, {"measurement": "half-life", "setting": "[10]", "value": 4, "unit": "h"}, {"measurement": "CLH", "setting": "[11]", "value": "< 0.5", "unit": "mL/min/g"}, {"measurement": "bioavailability", "setting": "[12]", "value": 33, "unit": "%"}, {"measurement": "Vd", "setting": "[13]", "value": 10, "unit": "L/kg"}, {"measurement": "Cmax", "setting": "[14]", "value": 29, "unit": "ng/mL"}, {"measurement": "EC50", "setting": "Plasmodium falciparum", "value": 2, "unit": "nM"}, {"measurement": "EC50", "setting": "MRC5", "value": 41000, "unit": "nM"}, {"measurement": "Activity", "setting": "Plasmodium berghei [15]", "value": 99.9, "unit": "%"}, {"measurement": "CLH", "setting": "[16]", "value": 1.5, "unit": "mL/min/g"}, {"measurement": "Tmax", "setting": "[17]", "value": 8, "unit": "h"}, {"measurement": "Survival", "setting": "Plasmodium berghei [18]", "value": 14, "unit": "days"}, {"measurement": "solubility kinetic", "setting": "[7]", "value": 208, "unit": "µM"}]}
